# Measurements reported in ChEMBL document CHEMBL1773037, “Evaluation of superior BACE1 cleavage sequences containing unnatural amino acids” (Bioorg Med Chem, 2011).
# Calls of active or inactive are those of the source. No cut-off for these calls is given here. Starred links: 1 amine or outer side, 2 acyl side, 3 side chain; linkers in the order of their positions; H or OH if unused. Non-standard residues stand in square brackets, D forms with d. Residues, ends and D or L forms follow the SMILES beside them. X1 = O=C(O)[C@@H]1Cc2ccccc2CN1[C@H](N[*:1])C(=O)[*:2]; 2Thi = N[C@@H](Cc1cccs1)C(=O)O; Cha = N[C@@H](CC1CCCCC1)C(=O)O; Cit = NC(=O)NCCC[C@H](N)C(=O)O; Phg = N[C@H](C(=O)O)c1ccccc1; Tle = CC(C)(C)[C@H](N)C(=O)O; Nva = CCC[C@H](N)C(=O)O; Abu = CC[C@H](N)C(=O)O
# What was measured:
# [1] = target: Beta-secretase 1 (Homo sapiens) (UniProt P56817); test: Activity of recombinant BACE assessed as substrate cleavage at 300 uM after 3 hrs by HPLC analysis
# Outline: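 Individually synthesized, purified substrates at 300 µM in 40 mM AcONa buffer, pH 4.5, 37 °C. rBACE1 used at 60 nM (P1, P4 substrates), 30 nM (P2, P3 substrates) or 10 nM (P1' substrates and the dodecapeptide). Aliquots taken at 0, 1 and 3 h, quenched with 7 M GuHCl, and the decrease in each substrate peak monitored by HPLC.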
# [2] = target: Beta-secretase 1 (Homo sapiens) (UniProt P56817); test: Activity of recombinant BACE assessed as retention time of substrate by HPLC method
# Beta-secretase 1 (Homo sapiens), sequence (P56817 whole entry): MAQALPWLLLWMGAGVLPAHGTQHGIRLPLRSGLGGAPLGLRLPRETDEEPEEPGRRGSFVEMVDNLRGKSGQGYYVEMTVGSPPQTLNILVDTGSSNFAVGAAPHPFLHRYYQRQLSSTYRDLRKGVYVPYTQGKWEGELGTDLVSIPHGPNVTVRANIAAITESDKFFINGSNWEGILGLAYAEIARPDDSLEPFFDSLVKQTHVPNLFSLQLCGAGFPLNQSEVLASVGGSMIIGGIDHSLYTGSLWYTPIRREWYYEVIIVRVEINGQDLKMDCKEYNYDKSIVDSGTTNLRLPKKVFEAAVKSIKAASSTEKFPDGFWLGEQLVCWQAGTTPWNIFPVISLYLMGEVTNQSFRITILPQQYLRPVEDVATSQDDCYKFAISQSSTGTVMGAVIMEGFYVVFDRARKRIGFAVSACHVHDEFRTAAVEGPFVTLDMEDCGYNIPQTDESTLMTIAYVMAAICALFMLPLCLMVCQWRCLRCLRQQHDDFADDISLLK
SMILES,Activity [1],retention time [2] [h]
CCC[C@H](NC(=O)[C@@H](NC(=O)[C@H](CCC(=O)O)NC(=O)[C@H](CO)NC(=O)[C@@H](N)[C@@H](C)CC)C(C)C)C(=O)N[C@@H](CC(C)C)C(=O)N[C@@H](CC(=O)O)C(=O)N[C@@H](C)C(=O)N[C@@H](CCC(=O)O)C(=O)N[C@@H](Cc1ccccc1)C(=O)N[C@@H](CCCNC(=N)N)C(=O)N[C@@H](Cc1cnc[nH]1)C(N)=O (H-ISEV[Nva]LDAEFRH-NH2),Active,0.521
CCC[C@H](NC(=O)[C@H](CCC(=O)O)NC(=O)[C@H](CO)NC(=O)[C@@H](N)[C@@H](C)CC)C(=O)N[C@@H](CC(N)=O)C(=O)N[C@@H](CC(C)C)C(=O)N[C@@H](CC(=O)O)C(=O)N[C@@H](C)C(=O)N[C@@H](CCC(=O)O)C(=O)N[C@@H](Cc1ccccc1)C(=O)N[C@@H](CCCNC(=N)N)C(=O)N[C@@H](Cc1cnc[nH]1)C(N)=O (H-ISE[Nva]NLDAEFRH-NH2),Active,0.496
CC[C@H](C)[C@H](N)C(=O)N[C@@H](CO)C(=O)N[C@@H](CCC(=O)O)C(=O)N[C@H](C(=O)N[C@@H](CC(N)=O)C(=O)N[C@@H](CC(C)C)C(=O)N[C@@H](CC(=O)O)C(=O)N[C@@H](C)C(=O)N[C@@H](CCC(=O)O)C(=O)N[C@@H](Cc1ccccc1)C(=O)N[C@@H](CCCNC(=N)N)C(=O)N[C@@H](Cc1cnc[nH]1)C(N)=O)[C@@H](C)CC (H-ISEINLDAEFRH-NH2),Active,0.517
CCC[C@H](NC(=O)[C@H](CC(C)C)NC(=O)[C@H](CC(N)=O)NC(=O)[C@@H](NC(=O)[C@H](CCC(=O)O)NC(=O)[C@H](CO)NC(=O)[C@@H](N)[C@@H](C)CC)C(C)C)C(=O)N[C@@H](C)C(=O)N[C@@H](CCC(=O)O)C(=O)N[C@@H](Cc1ccccc1)C(=O)N[C@@H](CCCNC(=N)N)C(=O)N[C@@H](Cc1cnc[nH]1)C(N)=O (H-ISEVNL[Nva]AEFRH-NH2),Active,0.622
CC[C@H](C)[C@H](N)C(=O)N[C@@H](CO)C(=O)N[C@@H](CCC(=O)O)C(=O)N[C@H](C(=O)N[C@@H](Cc1cccs1)C(=O)N[C@@H](CC(C)C)C(=O)N[C@@H](CC(=O)O)C(=O)N[C@@H](C)C(=O)N[C@@H](CCC(=O)O)C(=O)N[C@@H](Cc1ccccc1)C(=O)N[C@@H](CCCNC(=N)N)C(=O)N[C@@H](Cc1cnc[nH]1)C(N)=O)C(C)C (H-ISEV[2Thi]LDAEFRH-NH2),Active,0.551
CC[C@H](C)[C@H](N)C(=O)N[C@@H](CO)C(=O)N[C@@H](CCC(=O)O)C(=O)N[C@H](C(=O)N[C@@H](CC(N)=O)C(=O)N[C@@H](Cc1ccccc1)C(=O)N[C@@H](CC(=O)O)C(=O)N[C@@H](C)C(=O)N[C@@H](CCC(=O)O)C(=O)N[C@@H](Cc1ccccc1)C(=O)N[C@@H](CCCNC(=N)N)C(=O)N[C@@H](Cc1cnc[nH]1)C(N)=O)C(C)C (H-ISEVNFDAEFRH-NH2),50%,0.502
CC[C@H](C)[C@H](N)C(=O)N[C@@H](CO)C(=O)N[C@@H](CCC(=O)O)C(=O)N[C@H](C(=O)N[C@@H](CC(N)=O)C(=O)N[C@@H](CC(=O)O)C(=O)N[C@@H](CC(=O)O)C(=O)N[C@@H](C)C(=O)N[C@@H](CCC(=O)O)C(=O)N[C@@H](Cc1ccccc1)C(=O)N[C@@H](CCCNC(=N)N)C(=O)N[C@@H](Cc1cnc[nH]1)C(N)=O)C(C)C (H-ISEVNDDAEFRH-NH2),Active,–
CC[C@H](C)[C@H](N)C(=O)N[C@@H](CO)C(=O)N[C@@H](CCC(=O)O)C(=O)N[C@H](C(=O)N[C@@H](CC(N)=O)C(=O)N[C@@H](CCSC)C(=O)N[C@@H](CC(=O)O)C(=O)N[C@@H](C)C(=O)N[C@@H](CCC(=O)O)C(=O)N[C@@H](Cc1ccccc1)C(=O)N[C@@H](CCCNC(=N)N)C(=O)N[C@@H](Cc1cnc[nH]1)C(N)=O)C(C)C (H-ISEVNMDAEFRH-NH2),Active,–
CC[C@H](C)[C@H](N)C(=O)N[C@@H](CO)C(=O)N[C@@H](CCC(=O)O)C(=O)N[C@H](C(=O)N[C@@H](CC(N)=O)C(=O)N[C@@H](CC(C)C)C(=O)N[C@@H](CCSC)C(=O)N[C@@H](C)C(=O)N[C@@H](CCC(=O)O)C(=O)N[C@@H](Cc1ccccc1)C(=O)N[C@@H](CCCNC(=N)N)C(=O)N[C@@H](Cc1cnc[nH]1)C(N)=O)C(C)C (H-ISEVNLMAEFRH-NH2),Active,0.622
CC[C@H](C)[C@H](N)C(=O)N[C@@H](CO)C(=O)N[C@@H](CCC(=O)O)C(=O)N[C@H](C(=O)N[C@@H](CCSC)C(=O)N[C@@H](CC(C)C)C(=O)N[C@@H](CC(=O)O)C(=O)N[C@@H](C)C(=O)N[C@@H](CCC(=O)O)C(=O)N[C@@H](Cc1ccccc1)C(=O)N[C@@H](CCCNC(=N)N)C(=O)N[C@@H](Cc1cnc[nH]1)C(N)=O)C(C)C (H-ISEVMLDAEFRH-NH2),Active,0.521
CC[C@H](C)[C@H](N)C(=O)N[C@@H](CO)C(=O)N[C@H](C(=O)N[C@H](C(=O)N[C@@H](CC(N)=O)C(=O)N[C@@H](CC(C)C)C(=O)N[C@@H](CC(=O)O)C(=O)N[C@@H](C)C(=O)N[C@@H](CCC(=O)O)C(=O)N[C@@H](Cc1ccccc1)C(=O)N[C@@H](CCCNC(=N)N)C(=O)N[C@@H](Cc1cnc[nH]1)C(N)=O)C(C)C)C(C)(C)C (H-IS[Tle]VNLDAEFRH-NH2),–,0.588
CC[C@H](C)[C@H](N)C(=O)N[C@@H](CO)C(=O)N[C@@H](CCC(=O)O)C(=O)N[C@H](C(=O)N[C@@H](CC(N)=O)C(=O)N[C@@H](CC(C)C)C(=O)N[C@@H](CC(=O)O)C(=O)N[C@@H](C)C(=O)N[C@@H](CCC(=O)O)C(=O)N[C@@H](Cc1ccccc1)C(=O)N[C@@H](CCCNC(=N)N)C(=O)N[C@@H](Cc1cnc[nH]1)C(N)=O)c1ccccc1 (H-ISE[Phg]NLDAEFRH-NH2),–,0.514
CC[C@H](C)[C@H](N)C(=O)N[C@@H](CO)C(=O)N[C@@H](CCC(=O)O)C(=O)N[C@H](C(=O)N[C@@H](CC(N)=O)C(=O)N[C@@H](CC(C)C)C(=O)N[C@H](C(=O)N[C@@H](C)C(=O)N[C@@H](CCC(=O)O)C(=O)N[C@@H](Cc1ccccc1)C(=O)N[C@@H](CCCNC(=N)N)C(=O)N[C@@H](Cc1cnc[nH]1)C(N)=O)N1Cc2ccccc2C[C@H]1C(=O)O)C(C)C (H-ISEVNL[X1]AEFRH-NH2),–,0.648
CC[C@H](C)[C@H](N)C(=O)N[C@@H](CO)C(=O)N[C@H](C(=O)N[C@H](C(=O)N[C@@H](CC(N)=O)C(=O)N[C@@H](CC(C)C)C(=O)N[C@@H](CC(=O)O)C(=O)N[C@@H](C)C(=O)N[C@@H](CCC(=O)O)C(=O)N[C@@H](Cc1ccccc1)C(=O)N[C@@H](CCCNC(=N)N)C(=O)N[C@@H](Cc1cnc[nH]1)C(N)=O)C(C)C)N1Cc2ccccc2C[C@H]1C(=O)O (H-IS[X1]VNLDAEFRH-NH2),–,0.628
CC[C@H](C)[C@H](N)C(=O)N[C@@H](CO)C(=O)N[C@@H](CCC(=O)O)C(=O)N[C@@H](Cc1cccs1)C(=O)N[C@@H](CC(N)=O)C(=O)N[C@@H](CC(C)C)C(=O)N[C@@H](CC(=O)O)C(=O)N[C@@H](C)C(=O)N[C@@H](CCC(=O)O)C(=O)N[C@@H](Cc1ccccc1)C(=O)N[C@@H](CCCNC(=N)N)C(=O)N[C@@H](Cc1cnc[nH]1)C(N)=O (H-ISE[2Thi]NLDAEFRH-NH2),–,0.533
CC[C@H](NC(=O)[C@H](CCC(=O)O)NC(=O)[C@H](CO)NC(=O)[C@@H](N)[C@@H](C)CC)C(=O)N[C@@H](CC(N)=O)C(=O)N[C@@H](CC(C)C)C(=O)N[C@@H](CC(=O)O)C(=O)N[C@@H](C)C(=O)N[C@@H](CCC(=O)O)C(=O)N[C@@H](Cc1ccccc1)C(=O)N[C@@H](CCCNC(=N)N)C(=O)N[C@@H](Cc1cnc[nH]1)C(N)=O (H-ISE[Abu]NLDAEFRH-NH2),–,0.47
CC[C@H](C)[C@H](N)C(=O)N[C@@H](CO)C(=O)N[C@@H](CCC(=O)O)C(=O)N[C@H](C(=O)N[C@@H](CC(N)=O)C(=O)N[C@@H](CC(C)C)C(=O)N[C@H](C(=O)N[C@@H](C)C(=O)N[C@@H](CCC(=O)O)C(=O)N[C@@H](Cc1ccccc1)C(=O)N[C@@H](CCCNC(=N)N)C(=O)N[C@@H](Cc1cnc[nH]1)C(N)=O)c1ccccc1)C(C)C (H-ISEVNL[Phg]AEFRH-NH2),–,0.617
CC[C@H](C)[C@H](N)C(=O)N[C@@H](CO)C(=O)N[C@@H](CCC(=O)O)C(=O)N[C@@H](CCCNC(N)=O)C(=O)N[C@@H](CC(N)=O)C(=O)N[C@@H](CC(C)C)C(=O)N[C@@H](CC(=O)O)C(=O)N[C@@H](C)C(=O)N[C@@H](CCC(=O)O)C(=O)N[C@@H](Cc1ccccc1)C(=O)N[C@@H](CCCNC(=N)N)C(=O)N[C@@H](Cc1cnc[nH]1)C(N)=O (H-ISE[Cit]NLDAEFRH-NH2),–,0.438
CC[C@H](C)[C@H](N)C(=O)N[C@@H](CO)C(=O)N[C@@H](CCC(=O)O)C(=O)N[C@@H](CC1CCCCC1)C(=O)N[C@@H](CC(N)=O)C(=O)N[C@@H](CC(C)C)C(=O)N[C@@H](CC(=O)O)C(=O)N[C@@H](C)C(=O)N[C@@H](CCC(=O)O)C(=O)N[C@@H](Cc1ccccc1)C(=O)N[C@@H](CCCNC(=N)N)C(=O)N[C@@H](Cc1cnc[nH]1)C(N)=O (H-ISE[Cha]NLDAEFRH-NH2),–,0.592
CC[C@H](C)[C@H](N)C(=O)N[C@@H](CO)C(=O)N[C@@H](CCC(=O)O)C(=O)N[C@@H](CCC(=O)O)C(=O)N[C@@H](CC(N)=O)C(=O)N[C@@H](CC(C)C)C(=O)N[C@@H](CC(=O)O)C(=O)N[C@@H](C)C(=O)N[C@@H](CCC(=O)O)C(=O)N[C@@H](Cc1ccccc1)C(=O)N[C@@H](CCCNC(=N)N)C(=O)N[C@@H](Cc1cnc[nH]1)C(N)=O (H-ISEENLDAEFRH-NH2),–,0.457
CC[C@H](C)[C@H](N)C(=O)N[C@@H](CO)C(=O)N[C@@H](CCC(=O)O)C(=O)N[C@H](C(=O)N[C@H](C(=O)N[C@@H](CC(C)C)C(=O)N[C@@H](CC(=O)O)C(=O)N[C@@H](C)C(=O)N[C@@H](CCC(=O)O)C(=O)N[C@@H](Cc1ccccc1)C(=O)N[C@@H](CCCNC(=N)N)C(=O)N[C@@H](Cc1cnc[nH]1)C(N)=O)C(C)(C)C)C(C)C (H-ISEV[Tle]LDAEFRH-NH2),–,0.531
